Values after ≈ are worked out from the molar mass of the structure shown.

The subject of one assay is Plasmodium falciparum. Description: Antimalarial activity against Plasmodium falciparum K1 by [3H]hypoxanthine uptake. Type of assay: functional, organism-based. An outline of the steps: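 P. falciparum K1 (multidrug-resistant strain) kept in culture after Trager and Jensen; in vitro microculture radioisotope assay per Desjardins. Parasite growth read as [3H]-hypoxanthine uptake; IC50 = concentration giving 50% reduction in growth. Artemisinin as positive control.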

For assay [1], the system named is Mycobacterium tuberculosis. Description: Antimycobacterial activity against Mycobacterium tuberculosis H37Ra by Alamar blue assay. Type of assay: functional. In short, it runs like this:
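Microplate Alamar Blue Assay (MABA) against strain H37Ra, with isoniazid and kanamycin sulfate as positive-control drugs.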
In general terms: The colour change of resazurin is a common sign of viable cells or microbes.

The next assay deals with KB. Description: Cytotoxicity against human KB cells. The format is functional, cell-based. In short, it runs like this: (§1)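 Human cancer cell lines: epidermoid carcinoma KB, breast cancer BC1 and small cell lung cancer NCI-H187. Colorimetric cytotoxicity method of Skehan and co-workers, with ellipticine as reference.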
Another assay relates to NCI-H187. Description: Cytotoxicity against human NCI-H187 cells. Type of assay: functional, cell-based. In short, it runs like this:
as §1

Assay [2] is described as follows: Cytotoxicity against human BC1 cells. The format is functional, cell-based. In short, it runs like this: as §1

Broadly, the IC50 is the concentration needed to halve the response being measured. By MIC is commonly meant the lowest concentration that inhibits growth of the organism. High values mean weaker potency, low ones greater potency. With `C=CC(=C)CC[C@]1(C)[C@H]2C[C@H](OC(=O)C(C)CC)C=C3[C@H](OC(C)=O)O[C@H](OC(C)=O)[C@@]32[C@H](OC)C[C@@H]1C` (relative stereo), the IC50 in the assay on Plasmodium falciparum is 3.2 µg/mL (≈ 6.01 µM); in the assay with KB, 7.6 µg/mL (≈ 14.3 µM); in the assay with NCI-H187, 0.8 µg/mL (≈ 1.5 µM); in assay [2] it was 4 µg/mL (≈ 7.51 µM). The same molecule yielded a minimum inhibitory concentration (MIC) in assay [1] of 12.5 µg/mL (≈ 23.5 µM).

Take `C=CC(=C)CC[C@]1(C)[C@H]2C[C@H](OC(=O)C(C)CC)C=C3[C@H](OC(C)=O)O[C@H](OC(C)=O)[C@@]32[C@H](O)C[C@@H]1C` (relative stereo): the half-inhibitory concentration (IC50) in the assay with Plasmodium falciparum turned out to be 3.1 µg/mL (≈ 5.98 µM); in the assay on KB it was 2.8 µg/mL (≈ 5.4 µM); in the assay with NCI-H187, 5.3 µg/mL (≈ 10.2 µM); in assay [2], 2.5 µg/mL (≈ 4.82 µM). Also, inhibition of growth in assay [1] (MIC) required 12.5 µg/mL (≈ 24.1 µM).

Turning to `C=C/C(C)=C\C[C@]1(C)[C@H](C)CC[C@@]23C(=C[C@H](O)C[C@@H]12)[C@@H](OC(C)=O)O[C@H]3OC(C)=O` [CASEARGREWIIN D], the IC50 in the assay on Plasmodium falciparum was found to be 3.3 µg/mL (≈ 7.88 µM); with KB, 1.3 µg/mL (≈ 3.11 µM); in the assay on NCI-H187, 1.5 µg/mL (≈ 3.58 µM); in assay [2] it was 0.1 µg/mL (≈ 0.239 µM). Also, the MIC in assay [1] came out at 12.5 µg/mL (≈ 29.9 µM).

Molecule `NC[C@H]1O[C@H](O[C@H]2[C@H](O)[C@@H](O[C@H]3O[C@H](CO)[C@@H](O)[C@H](N)[C@H]3O)[C@H](N)C[C@@H]2N)[C@H](O)[C@@H](O)[C@@H]1O.O=S(=O)(O)O` [KANAMYCIN SULFATE] registered an MIC in assay [1] of 2.5 µg/mL.

The molecule `Cc1c2ccncc2c(C)c2c1[nH]c1ccccc12` [ELLIPTECINE] displayed an IC50 in assay [2] of 0.26 µg/mL (≈ 1.06 µM).

`C[C@@H]1CC[C@H]2[C@@H](C)C(=O)O[C@@H]3O[C@@]4(C)CC[C@@H]1[C@]32OO4` [ARTEMISININ] registered an IC50 with Plasmodium falciparum of 0.001 µg/mL (≈ 0.00354 µM).

Take `C=CC(=C)CC[C@]1(C)[C@H]2C[C@H](OC(=O)CC(C)C)C=C3[C@H](OC(C)=O)O[C@H](OC(C)=O)[C@@]32[C@H](OC)C[C@@H]1C` (relative stereo) [CASEARGREWIIN A]: the IC50 worked out at 2.9 µg/mL (≈ 5.44 µM) in the assay on Plasmodium falciparum, 8.7 µg/mL (≈ 16.3 µM) in the assay with KB, 0.9 µg/mL (≈ 1.69 µM) in the assay with NCI-H187 and 4.6 µg/mL (≈ 8.64 µM) in assay [2]. In assay [1], this molecule came in with an MIC of 12.5 µg/mL (≈ 23.5 µM).

`NNC(=O)c1ccncc1` [ISONIAZID] came in with an MIC in assay [1] of 0.05 µg/mL (≈ 0.365 µM).

Consider `C=C/C(C)=C\C[C@]1(C)[C@H](C)[C@@H](OC(C)=O)[C@H](O)[C@@]23C(=C[C@H](OC(=O)CC(C)C)C[C@@H]12)[C@@H](OC(C)=O)O[C@H]3OC(C)=O` (relative stereo) [CASEARGREWIIN C], for which the IC50 in the assay with Plasmodium falciparum stood at 3 µg/mL (≈ 5.2 µM); in the assay on KB it was 1.9 µg/mL (≈ 3.29 µM); with NCI-H187, 0.3 µg/mL (≈ 0.52 µM); in assay [2], 2 µg/mL (≈ 3.47 µM). The MIC in assay [1] is 25 µg/mL (≈ 43.4 µM).

Take `C=C/C(C)=C\C[C@]1(C)[C@H](C)[C@@H](OC(=O)/C=C/c2ccc(O)cc2)[C@H](O)[C@@]23C(=C[C@H](OC(=O)CCC)C[C@@H]12)[C@@H](OC(C)=O)O[C@H]3OC(C)=O` (relative stereo) [CASEARGREWIIN B]: the IC50 is 2.4 µg/mL (≈ 3.6 µM) in the assay with Plasmodium falciparum, 2.3 µg/mL (≈ 3.45 µM) with KB, 1.5 µg/mL (≈ 2.25 µM) with NCI-H187 and 1.9 µg/mL (≈ 2.85 µM) in assay [2]. In assay [1], this molecule registered an MIC of 12.5 µg/mL (≈ 18.7 µM).

The values above are taken from ChEMBL document CHEMBL1142576, “New bioactive clerodane diterpenoids from the bark of Casearia grewiifolia” (J Nat Prod, 2005).
